As a reminder, the apparent Kd is the concentration giving half-maximal binding under the conditions of the assay.

The data set concerns MS2 coat protein. Description: apparent Kd, MS2 coat protein; higher = weaker binding; RNA-MaP array; FMN 200 µM where present. In outline: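 SNAP-549-labelled MS2 coat protein, doubled from 0.7 or 1.5 nM to 3 µM, was titrated over designs transcribed by stalled E. coli RNA polymerase on Illumina sequencing-chip clusters. Titrations were run without and then with constant ligand in 100 mM Tris-HCl pH 7.5, 80 mM KCl, 4 mM MgCl2, BSA, DTT, yeast tRNA and Tween-20. The apparent Kd is the median of filtered per-cluster fits to green signal normalised to red-channel RNA signal and control-cluster median Fmax.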

The mark [1] stands for this setting: designed as: ON switch for flavin mononucleotide, no ligand.
Setting [2] is: ligand present: flavin mononucleotide, designed as: ON switch for flavin mononucleotide.
The mark [3] stands for this setting: designed as: OFF switch for flavin mononucleotide, no ligand.
[4] abbreviates: ligand present: flavin mononucleotide, designed as: OFF switch for flavin mononucleotide.

Consider “GGACGUCACAUUUACAUGAGGAUCACCCAUGUCUCUUGACAUGAGGAUAUGUAUACUAAUUGUAUACAGAAGGCAUGGACGUCC”, for which the “apparent Kd” value came out at 1010 nM under setting [1] and 168 nM under setting [2]. As for “UGGUACAUGGGAGGAUAUGGGUUGAUAACAUGAGGAUCACCCAUGUUAAAUAUCCCGAGAGGGAACUAGAAGGCCCAUGUACCU”, the “apparent Kd” value is, setting by setting: under setting [1], 643 nM; under setting [2], 46 nM. Turning to “CUUUUGUGAGGAUAUCAGGUGUGCUAGCGUACUGGUACAUCUGAGAAGGCACAUGAGGAUCACCCAUGUUCCUU”, the “apparent Kd” value reads like this: under setting [3], 13.4 nM; under setting [4], 29.2 nM.

“CCGUCACAUGAGGAUCACCCAUGUCAGGAUAUCUAUCAUAGCAUCGAAAGAUGCGGGUAGAGAAGGGACUAUCC”: under setting [4], the “apparent Kd” value turned out to be 22.6 nM. As for “GCAGCAAUUUAAAACAUGAGGAUCACCCAUGUCGAGAGAUAUGAGGAUAUGCAUCGGAUGAAGAUGCAGAAGGCAUUGUGCUGC”, the “apparent Kd” value is, setting by setting: under setting [1], 24.8 nM; under setting [2], 7.68 nM. Turning to “GUCAUGUGAGGAUAUGUAUUGCGCAUGCCGAAAACAUGGCGGCAGAAGGCACAUGAGGAUCACCCAUGUGGGUU”, the “apparent Kd” value amounted to 62.7 nM under setting [3] and 34.4 nM under setting [4]. Take “UGAGCAUGAGGAUAUACAAGGCGUGCGUGAGCACGAGGUUUACAUGAGGAUCACCCAUGUAGAAGGCAUGUUCU”: the “apparent Kd” value under setting [3] was 19.1 nM and the “apparent Kd” value under setting [4] amounted to 39.8 nM. “CUGAUGUAAGGAUAUGUGUAGAAAUCAAAUCGGAUAUUCUAACAGAAGGUACAUGAGGAUCACCCAUGUGAGAA”: the “apparent Kd” value is, setting by setting: under setting [3], 39.7 nM; under setting [4], 71.2 nM. Consider “CUGUUUUUCGCAGGAUAUGCUCCUCCUUUAUUAGCAGAAGGGCGUUAAACAUGAGGAUCACCCAUGUAUGGUAAUGACAUUUUC”, for which the “apparent Kd” value is 33.6 nM under setting [3] and 209 nM under setting [4]. Taken in the same sequence, the figures for “AGUGACGACGAGGAUAUUCCGGUAGCCUACUAAGAAGAAGGUGUCACAUGAGGAUCACCCAUGUUUAGUUUCGC” were 141 nM and 68.7 nM. With “GUAGCAUUCUGAGGAUAUUCAUACCGGAAACGGACAUGAGGAUCACCCAUGUGGCGAAAGCCUUGGAAGAAGGCAGUAUGCUAC”, the “apparent Kd” value reads like this: under setting [1], 4.27 nM; under setting [2], 3.56 nM. Turning to “UUACUAUCACAGAAGGCUGGAUAGUAUAUAGACGGAGGAUAUGUGACAUGAGGAUCACCCAUGUUUCACCGACAUGAGGAUCAA”, the “apparent Kd” value was determined as 22.5 nM under setting [3] and 54.1 nM under setting [4]. For the sequence “UCCUCACAUGAGGAUCACCCAUGUCAGGAUAUCUGCGAGCAAUGGCCAAGGCCACUCAGGAGAAGGGACGUCAA”, the “apparent Kd” value worked out at 16.3 nM under setting [3] and 22.3 nM under setting [4]. As to “UGCAGCGUGCACAUGAGGAUCACCCAUGUGCCAGUGGACGCACAGGAUAUGCAAUCGUACGGCUAGCAGAAGGGUGGGUCUCAC”, the “apparent Kd” value runs as follows: under setting [1], 7.37 nM; under setting [2], 7 nM.

In the case of “CUGUGACGGUGCGCAAGUGUACGUAGAAGGGUCACAUGAGGAUCACCCAUGUGGGCCUGCGAGUGACAGGAUAUACGUGCGUGC”, the “apparent Kd” value came to 6.39 nM under setting [3] and 12.4 nM under setting [4].

As to “AGGUCGAGUGUGAGGAUAUUGACCGGACGACCCAUCGAGAAGGCACAUGAGGAUCACCCAUGUGAUUCAGCUCA”, the “apparent Kd” value reads like this: under setting [3], 15 nM; under setting [4], 17.1 nM. Taken in the same sequence, the figures for “CGCACUGAUAGAGGAUAUGUUUAACAUGAGGAUCACCCAUGUGUACAAGAAUCAAUAUUUAUCAAACAGAAGGCUAUUAGUGCG” were 5.06 nM and 4.08 nM.

With “AAGUCUGUACGAGGAUAUCAGUUGUAUCUAAAUUCAACAUGAGGAUCACCCAUGUUGCAAUAGGGUGAGAAGGCGUGUGGGCAA”, the “apparent Kd” value under setting [1] came out at 70.1 nM and the “apparent Kd” value under setting [2] was found to be 21.6 nM. Consider “UUUUAACAUGAGGAUCACCCAUGUGAGGAUAUCGAAAUUUAUAUUAAUAUUUAUAUUUCGAGAAGGCACAUUUU”, for which the “apparent Kd” value under setting [3] worked out at 204 nM and the “apparent Kd” value under setting [4] was 191 nM. In the case of “GUAAAGUGAGGAUAUGGUAAAGUAAUUAUUUAGUAAGUAAUCCAGAAGGCACAUGAGGAUCACCCAUGUAAAUG”, the “apparent Kd” value reads like this: under setting [3], 31.3 nM; under setting [4], 36.8 nM. Take “AUUGAUGUUGAGGAUAUGCUUAUAUUUAUACUUGCAGAAGGCGAUACAUGAGGAUCACCCAUGUUCAUGGAAGU”: the “apparent Kd” value is 31.3 nM under setting [3] and 33.8 nM under setting [4]. “CUGGUUGUCGAGGAUAUGUCCCGGCUCGCUGUCGCAGAAGGCGACACAUGAGGAUCACCCAUGUCGGUUCGCGU”: the “apparent Kd” value reads like this: under setting [3], 34.6 nM; under setting [4], 30.5 nM. As for “UAAGUCGGAGAUAAUAAUGAUUACAUGAGGAUCACCCAUGUAUAGGAUAUCGUCAGGAAUACUGACGAGAAGGAUACAACCGAC”, the “apparent Kd” value reads like this: under setting [3], 17.9 nM; under setting [4], 25.8 nM. As for “AAGCCCUGAGGAUAUCCCAACUCGCACAUGAGGAUCACCCAUGUCCUCCUCUGGGCUUCGGGAGAAGGCAGGUCUC”, the “apparent Kd” value runs as follows: under setting [3], 43.1 nM; under setting [4], 114 nM. Turning to “CGCUACGUUUCGUAGCAGUGUCAUCGAGAAGGCCCUGACAUGAGGAUCACCCAUGUUAAAACAUGGGAGGAUAUCGAUGAUACA”, the “apparent Kd” value reads like this: under setting [1], 11.7 nM; under setting [2], 4.87 nM. “AAUUAAUUGUAGAAGGUACUUAAUUAUGAUAUGUAAGGAUAUACGAUAUUAUUACGACAUGUAUGACAUGAGGAUCACCCAUGU”: the “apparent Kd” value was found to be 12.4 nM under setting [1] and 9.23 nM under setting [2]. For the sequence “GCGUACAUAUCAGGAUAUCAUUGUAUUGUUUUACUCAGUGUAUACAUGAGGAUCACCCAUGUUCUUGAGAAGGGAUUACUACGC”, the “apparent Kd” value is 15.1 nM under setting [3] and 14.1 nM under setting [4]. On to “AUUGUAGUUGUGAGGAUAUCGUUGAUUUUUUGAAACGAGAAGGCACAUGAGGAUCACCCAUGUAAGUUGUAGGU”, for which the “apparent Kd” value came to 80.6 nM under setting [3] and 315 nM under setting [4]. In the case of “AAAACUCACGUAGGAUAUCAUUCCUUAAGGUAGUGAGAAGGACGUGACUACAUGUCCUUGAACAUGAGGAUCACCCAUGUAGGC”, the “apparent Kd” value amounted to 49.5 nM under setting [3] and 55.4 nM under setting [4]. For the sequence “ACUGUUUGAUUCCUCUUUUACAUGAGGAUCACCCAUGUUAUCGAGGAUAUGCAUUAGAGUGUUUAGCAGAAGGCGAUGUAAUUG”, the “apparent Kd” value was 6.51 nM under setting [3] and 20.8 nM under setting [4]. Turning to “AAUUACAUGUAGAAGGUACUUAAUUAAGUGUUGUAAGGAUAUACCAAUUUAUUAGUUUUAAAGAUACAUGAGGAUCACCCAUGU”, the “apparent Kd” value came out at 10.6 nM under setting [1] and 9.2 nM under setting [2]. For the sequence “CGCUCAAUAGAGAAGGAAAGAAUCAGAAGGCGUUACAUGAGGAUCACCCAUGUUUUGUAUAGUAACGAGGAUAUGAUAUGAGCG”, the “apparent Kd” value by setting is: under setting [3], 18.9 nM; under setting [4], 15.3 nM.

Regarding “CAGUAGAUCCGAGGAUAUACAAUCCGGAAACGGUACAUGAGGAUCACCCAUGUAGAAGGCGGAUCUACAGGUACUAAAGUACCC”, the “apparent Kd” value is, setting by setting: under setting [3], 5.99 nM; under setting [4], 7.8 nM.

For the sequence “CGCGAACAGUUUUACAUGAGGAUCACCCAUGUGGACUCAUGGUAGGAUAUCGGGAAGGAGGAAACCGAGAAGGGCUGGUGAGCC”, the “apparent Kd” value under setting [1] is 312 nM and the “apparent Kd” value under setting [2] is 256 nM. Turning to “CUGGGCGGAGGAUAUGCGGGUUGGGCUUUUGUUCGGCUGGGACAUGAGGAUCACCCAUGUAGAAGGUUGUUCGG”, the “apparent Kd” value by setting is: under setting [3], 168 nM; under setting [4], 124 nM. On to “GUAGAGUCAGGAUAUACGAGAUCGAAAGAUCUGUGAUCCAUACAUGAGGAUCACCCAUGUAGAAGGGACUCUAC”, for which the “apparent Kd” value reads like this: under setting [3], 33.7 nM; under setting [4], 364 nM. With “GGUGGCGUGAUAACGCUAGAUAUAACAUGAGGAUCACCCAUGUAGGAUAUCCCGCCGAGAGGGCGGGAGAAGGACAACCAAUGG”, the “apparent Kd” value under setting [3] was found to be 40.9 nM and the “apparent Kd” value under setting [4] was 34 nM. The corresponding values for “UGUGUGUGGGCAGGAUAUGCGUGAAGAUGUAUGAUGUAGUGUGAUGUAACAUGAGGAUCACCCAUGUAGAAGGGCCGGUGUGUG” are 124 nM and 129 nM. In the case of “UUGGACGUCGUAGGAUAUAUAGGAUAUUCCUACAUGAGGAUCACCCAUGUUGACAUGGAAGAAGGACAGAAGGACGAUGUCCAU”, the “apparent Kd” value runs as follows: under setting [1], 27.1 nM; under setting [2], 9.75 nM. With “AAUUUAAUACAUGAGGAUCACCCAUGUAAUACUAGUAAGAUCUAGGAUAUCAGCUCGUUUAGAGCUGAGAAGGAGAUCACAUGU”, the “apparent Kd” value reads like this: under setting [1], 86.3 nM; under setting [2], 26 nM. “UAUUUUAACUAAGGAUAUCUAUAUUAAUUUGAAACAUGAGGAUCACCCAUGUUCAUGGGUUUAUAAGAGAAGGUAGAUGAAUAA”: the “apparent Kd” value came out at 48.7 nM under setting [1] and 20.7 nM under setting [2]. As for “GUAGCAUUCUGAGGAUAUUCAUACCGGAAACGGACAUGAGGAUCACCCAUGUGGCGAAAGCCUUGGGAGAAGGCAGUAUGCUAC”, the “apparent Kd” value was determined as 740 nM under setting [1] and 27.4 nM under setting [2]. In the case of “CUCAUGUGAGGAUAUCAGUAGUGAUACGAUAGUAUUACUGCUGAGAAGGUACAUGAGGAUCACCCAUGUUCCUC”, the “apparent Kd” value came out at 26.9 nM under setting [3] and 37.8 nM under setting [4]. As for “AGCUACGUUUCGUAGCAGUGUCAUCGAGAAGGCCCUGACAUGAGGAUCACCCAUGUUGUUACAUGGGAGGAUAUCGAUGAUACA”, the “apparent Kd” value is 12.6 nM under setting [1] and 4.9 nM under setting [2].

As for “CAAUUUAUAUCAGGAUAUACAAUACAAUGAUUAGUAGAAGGGAUUAAUACAUGAGGAUCACCCAUGUCAUGUGUCAUAAUAACC”, the “apparent Kd” value under setting [3] stood at 24.2 nM and the “apparent Kd” value under setting [4] turned out to be 19.1 nM. As to “UUUAUAUAGUAAGGAUAUGUAUUAUUUUUGUCAACAGAAGGUACUGACAUGAGGAUCACCCAUGUUUUAGUGUGGGCAUGUAGU”, the “apparent Kd” value by setting is: under setting [3], 219 nM; under setting [4], 283 nM.

As to “AUUUUAACAUAGGAUAUCGAAUUUAUUAUUUAACGAGAAGGAUGAACAUGAGGAUCACCCAUGUGGUAUCAUGG”, the “apparent Kd” value runs as follows: under setting [3], 217 nM; under setting [4], 93.6 nM. Regarding “GCUCUACAUGAGGAUCACCCAUGUCCAUCCGCACGAGGAUAUGCAUGGGCGAAAGCUGGUGCAGAAGGCGUGGGAC”, the “apparent Kd” value under setting [1] came out at 190 nM and the “apparent Kd” value under setting [2] was found to be 98.8 nM.

Source of the values: the EternaBench riboswitch data.
